According to the EternaBench riboswitch data:

System: MS2 coat protein
Assay: apparent Kd, MS2 coat protein; higher = weaker binding; RNA-MaP array; FMN 200 µM where present
In short: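 Designs on Illumina sequencing-chip clusters, transcribed by stalled E. coli RNA polymerase, were exposed to SNAP-549-labelled MS2 coat protein in doubling steps from 0.7 or 1.5 nM up to 3 µM, without and then with constant ligand. The buffer held 100 mM Tris-HCl pH 7.5, 80 mM KCl, 4 mM MgCl2, BSA, DTT, yeast tRNA and Tween-20. Apparent Kd values are medians of filtered per-cluster binding-curve fits to green signal normalised to red-channel RNA signal and control-cluster median Fmax.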

[1] = designed as: OFF switch for flavin mononucleotide, no ligand
[2] = ligand present: flavin mononucleotide, designed as: OFF switch for flavin mononucleotide
[3] = designed as: ON switch for flavin mononucleotide, no ligand
[4] = ligand present: flavin mononucleotide, designed as: ON switch for flavin mononucleotide

| Sequence | apparent Kd [1] | apparent Kd [2] | apparent Kd [3] | apparent Kd [4] |
| --- | --- | --- | --- | --- |
| UAAAUGUGAGGAUAUUCGAAUAACUCGGAGACGAGUUGUUCGGAGAAGGCACAUGAGGAUCACCCAUGUUCCUU | 22.5 nM | 216 nM | – | – |
| UAAAUGUGAGGAUAUUCGUAGUACACGGAGACGUGUAUUACGGAGAAGGCACAUGAGGAUCACCCAUGUUCCUU | 22.2 nM | 166 nM | – | – |
| UAAAUUUUAUGAUAUUAUGACAUUAGAAGGCUGUACAUGUUGAUACAUGAGGAUCACCCAUGUAUAGAGGAUAUAGACAAUUUU | 31 nM | 65.1 nM | – | – |
| UAACAGUUAGGAUAUACCAGGGUAUCCUCGCGGCGCCGAAAACAUGAGGAUCACCCAUGUAGAAGGAACCGUUU | 65 nM | 19.6 nM | – | – |
| UAACAUACAAAUAUACAUGAGGAUCACCCAUGUUUGUUGGGAAGAAGGGUAACUAUAUUACAUAUACAGGAUAUUUAACAUACU | – | – | 15.1 nM | 11.7 nM |
| UAAGAGCGAGGAUAUACGUCGCUGGUCCGGAUGGACGCAUGACAUGAGGAUCACCCAUGUAGAAGGCGCAAAAC | 22.9 nM | 73.3 nM | – | – |
| UAAGCGCAGGAGAAGGGCACUGGACGCUCGCUACAUGAGGAUCACCCAUGUGCAGGAUAUCCGGCGCCACCCGCAAACUCGGUG | 15.8 nM | 72.1 nM | – | – |
| UAAGUUUAGGUAGGAUAUACUUUCAAUUUCUCUUUCCUUACAUGAGGAUCACCCAUGUUUACAUUGUAGAAGGACCACUAUGUU | 31.8 nM | 26.8 nM | – | – |
| UAAUAAUUAAGAGGAUAUAUACAACAUGAGGAUCACCCAUGUACCCAUGUAGUAGAAGGCUUAUUUUUAUUUAAUAAUAUAAUU | – | – | 122 nM | 40.1 nM |
| UAAUCUCAGAUAGGAUAUAUAGGAUAACUUAAGACCGAACAUGAGGAUCACCCAUGUGAUUAUUCGUAGAAGGAUCAAUGACCC | – | – | 119 nM | 119 nM |
| UAAUGUAUAUAGGAUAUCUAGCUGGAUACAGCUAGAGAAGGAUGUACAUGAGGAUCACCCAUGUAAAUCGAUCA | 23.2 nM | 55.7 nM | – | – |
| UAAUUAUUUGUGGUAAUACACUAUGAGGAUAUCAAGGAAUAUAACAUGAGGAUCACCCAUGUGAAUGAGAAGGCAUUAUUUAUA | – | – | 14.9 nM | 9.81 nM |
| UAAUUUUGUCAAGGAUAUGUAAUAUAGAUUUGAAAACAUGAGGAUCACCCAUGUAUAUGGUGGGAACAGAAGGUGAAUGGAGAA | 252 nM | 242 nM | – | – |
| UACAUAAAUGAAGGAUAUCGAUAUCCAACAUGAGGAUCACCCAUGUUGAGGAUCACCCAUGUAAAUGAGAAGGUUAACAUAACU | – | – | 70.5 nM | 73.5 nM |
| UACAUGAGGAUCACCCAUGUUAACAUGGUGUUGUUAUAUCUGAGAAGGGUAAUAUUACAUUAAGUACAGGAUAUCAUUGAUGUU | 208 nM | 46.3 nM | – | – |
| UACCUGAGGCAAAGCUUUAGGUAUACAUGAGGAUCACCCAUGUAGGAUAUGGUAGGCUUUGCUUACCAGAAGGACAUGUUAAUA | 17.3 nM | 56.3 nM | – | – |
| UACGGGUCAGGAUAUGCGAGAGAGUGGGAAAUAGGAAGGUAGCAGAAGGGACAUGAGGAUCACCCAUGUGAGGC | 24.3 nM | 29.5 nM | – | – |
| UACUAAAAGGAGGAUAUCGUAUCGGAGACGAUACGAGAAGGCUUAACAUGAGGAUCACCCAUGUUCUUCAAUAU | 15.8 nM | 18.2 nM | – | – |
| UACUUGUUAGGAUAUCUUACAUUUGCAUCAUAGCAACCAUUGGAGAAGGGACAUGAGGAUCACCCAUGUUUGGU | 42.3 nM | 43.8 nM | – | – |
| UAGAAGUCAGGAUAUCCAUGGCGGCACUUGCGUGGUGGCGUGGAGAAGGGACAUGAGGAUCACCCAUGUAAAGG | 148 nM | 174 nM | – | – |
| UAGAGUCUUGAGGAUAUUGGUACGUACCGGUCCCAAGAAGGCGAGACAUGAGGAUCACCCAUGUGACCGUGAGC | 31.9 nM | 47.8 nM | – | – |
| UAGCGCUGUCGAGAGGAUAUGCGGUGAUGGACAUGAGGAUCACCCAUGUUAGCGAUAGCAUUACGGUAGAAGGCUCUACAGCUGC | – | – | 27.6 nM | 13.6 nM |
| UAGCUUGACGCAGGAUAUCCAAGGCUGAAAUGAGGAGAAGGGCGCCAAACAUGAGGAUCACCCAUGUAUUAUGCAGGGUCCUCG | 302 nM | 152 nM | – | – |
| UAGUACUAGGGAGGAUAUGGGAAGAUACAUGAGGAUCACCCAUGUUUAAGAAUGCCGAGAGGCAACUAGAAGGCCCUAGUACCU | – | – | 463 nM | 19.2 nM |
| UAGUAUAAGGGCAUUAAACAUGAGGAUCACCCAUGUACGAUAGAGGAUAUGCAUUUCAGUUGAGAGUAGAAGGUUAGAGAAGGG | 44.5 nM | 46.3 nM | – | – |
| UAGUAUAAGGGCAUUAAACAUGAGGAUCACCCAUGUACGAUAGAGGAUAUGCAUUUCAGUUUAGAGUAGAAGGUUAGAGAAUAU | 39.1 nM | 47.4 nM | – | – |
| UAGUGAUUGCAAGGAUAUGCUUGUGUUUUAUUUUUUUUAAUAUCUAACAUGAGGAUCACCCAUGUGCAGAAGGUGCUUGAUUUG | – | – | 47.8 nM | 48.8 nM |
| UAUAAUUAGUAGAAGGACGGAGAGUAAGAAGUCGUAGGAUAUACAUAAGACAUGAGGAUCACCCAUGUGUGUAUGUUGGGUAGG | 6.76 nM | 6.7 nM | – | – |

| Sequence | apparent Kd [1] | apparent Kd [2] | apparent Kd [3] | apparent Kd [4] |
| --- | --- | --- | --- | --- |
| UAUAUAAUAAGAGCUGGACUUCAAACAUGAGGAUCACCCAUGUAGGAUAUCAGCACGAUAAGUGCUGAGAAGGACAACCAGCUC | 16.5 nM | 16.8 nM | – | – |
| UAUAUAAUAAGAGCUGGCUCUAAAACAUGAGGAUCACCCAUGUAGGAUAUCAGCACGAUAAGUGCUGAGAAGGACAACCAGCUC | 16.3 nM | 17.3 nM | – | – |
| UAUAUAUAGUAAGGAUAUGUAUAUAUUUUAUCAACAGAAGGUACUGACAUGAGGAUCACCCAUGUUUUAGUGUGGGCAUGUAGA | 68.7 nM | 70.8 nM | – | – |
| UAUAUAUAGUAAGGAUAUGUAUCUAUUUUAUAAACAGAAGGUACUGACAUGAGGAUCACCCAUGUUUUAGUGUGGGCAUGUAGA | 92.2 nM | 114 nM | – | – |
| UAUAUUUAUGUAGGAUAUGGUCUAUAAAAUAGACCAGAAGGACAUGAGGAUCACCCAUGUAUGAAAUUCCAUAAUUGCCGUGUA | 11.4 nM | 11.4 nM | – | – |
| UAUCCGCUAGGAUAUACUAUAUUGUCCUCGUGAGUGAUGCUACAUGAGGAUCACCCAUGUAGAAGGAGCGCGUG | 27.3 nM | 30.6 nM | – | – |
| UAUCCGUCAGUAGGAUAUAUGCCGAGUCAUUGCAUAGAAGGACUGACAUGAGGAUCACCCAUGUCAGAUUGCGCUGGUCUUCCG | 6.24 nM | 6.68 nM | – | – |
| UAUCGCAGUGCAGGAUAUCCAAGGUUUGGCGAAGGAGAAGGGCACGCGACAUGAGGAUCACCCAUGUAAAGUGUGGCGUCCUCU | 116 nM | 62.2 nM | – | – |
| UAUCGGGUGCGACUCGCAAGAGGGACAGAAGGCCAUCGACAUGAGGAUCACCCAUGUAACGAAAUGGAGGAUAUGUCUGGUCGA | – | – | 27.5 nM | 5.65 nM |
| UAUGAGCGAGGAUAUGCUUGGGACGUCGUUCUUGCGGCGAGACAUGAGGAUCACCCAUGUAGAAGGCGCGAGCG | 18.4 nM | 18.5 nM | – | – |
| UAUGGUAAAGUCAGGAUAUACGUACGUCGUUCUAGGUAGAAGGGACAUGAGGAUCACCCAUGUAUGGUAGUGUU | 90 nM | 88.9 nM | – | – |
| UAUGUAUUCGUAGGAUAUCCGUCGCCACCGUGUGGAGAAGGACGAACAUGAGGAUCACCCAUGUAUCAUGGUGUAGACAAUUUU | 77 nM | 135 nM | – | – |
| UAUGUUGUUGUGAGGAUAUACUUAGUUUGACCGUAGUAGAAGGCACAUGAGGAUCACCCAUGUAGAUGCUUGGU | 5.75 nM | 10.8 nM | – | – |
| UAUGUUGUUGUGAGGAUAUACUUUGUUUGGUCGUAGUAGAAGGCACAUGAGGAUCACCCAUGUAGAUUUUUGGU | 19.4 nM | 24.8 nM | – | – |
| UAUUAAACAUAGGAUAUCGAAUAAAUCAUUUAACGAGAAGGAUGAACAUGAGGAUCACCCAUGUGGUAUCAUGG | 246 nM | 256 nM | – | – |
| UAUUAGAUCCGAGGAUAUCCUUAUUAGAAACAUGAGGAUCACCCAUGUAAAGGGAAUUAUUUGUAGGAGAAGGCGGAUUUAGUU | – | – | 67.5 nM | 52.9 nM |
| UAUUAUUGCAAGGAUAUGCUUUUUAUUUCUUUUGCAGAAGGUGCAACAUGAGGAUCACCCAUGUUUCCGGGUAU | 19.7 nM | 28.9 nM | – | – |
| UAUUGAUAAUAUUUUCACAUGAGGAUCACCCAUGUCGCUCGACAGGAUAUAUUUUAUUUGUUUAAGUAGAAGGGUCGCAGAUUU | – | – | 143 nM | 109 nM |
| UAUUUAAGAGGAUAUACAUGAGGAUCACCCAUGUGUGUCUAUACGCGUGAUUUUUCAUGUAGAAGGCUUGGGUA | 160 nM | 60.5 nM | – | – |
| UAUUUACAUGAGGAUCACCCAUGUUAGGAUAUGUUUCUAUCGUCGAAAGAUGAUAUUUGCAGAAGGGACUUUAU | 27.6 nM | 25.1 nM | – | – |
| UCACGGGACUAAGGAUAUACAUGAACUAUUAUUGUAGAAGGUAGAAUGUUAGCUUAUACACUAAACAUGAGGAUCACCCAUGUA | 36.5 nM | 32.8 nM | – | – |
| UCACGGUAUGUAGGAUAUGCAUAGCAUUGCUAUGCAGAAGGACAUGAGGAUCACCCAUGUAUGUAUUCCAUACUAUUCCCGUGU | 6.18 nM | 6.09 nM | – | – |
| UCAGGAGUCACAGGAUAUCCGGCGUAGCACACAGGAGAAGGGUGAUCACGAGCACAUGAGGAUCACCCAUGUGACAUUUGUGAG | – | – | 40.4 nM | 50.7 nM |
| UCAGUAGAGUCAGGAUAUACCGAAAAGAAUCCUCACAUGAGGAUCACCCAUGUAGAAGGGACUCUACUGUAAGUCGGAAACGAC | 91.8 nM | 868 nM | – | – |
| UCAUACUUUCGAGGAUAUCGGUUAACAUAUUAACGAGAAGGCGAUAUAUUGUUUAAUCUUAUAAACAUGAGGAUCACCCAUGUA | – | – | 33.9 nM | 25.4 nM |
| UCAUAUUUACAAGGAUAUCAAUUGAAUAAACAUCGGACAUGAGGAUCACCCAUGUGAAAGUAUGGUGAGAAGGUGUAUUGUCGG | – | – | 217 nM | 154 nM |
| UCAUCAACGGGCGGGUCGGUUGGACAUGAGGAUCACCCAUGUAGAAGGACCGGUGGACUCCGCCGGUAGGAUAUACAUUUGGUG | 41.6 nM | 30.1 nM | – | – |
